Reference: ChEMBL document CHEMBL5376013, “Design, synthesis and biological evaluation of novel morpholinopyrimidine-5-carbonitrile derivatives as dual PI3K/mTOR inhibitors” (RSC Med Chem, 2024)

Experiments:
Format in all cases: functional
Conditions in all cases: read-out: GI
[1] = test system: A549; assay: Antitumor activity against human A549 cells assessed as growth inhibition at 10 uM relative to control
Method in brief: (§1)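 After drug addition, plates were incubated 48 h at 37 °C under 5% CO2. Adherent cells were fixed with cold TCA (10% final, 60 min, 4 °C) and suspension cells with 16% final TCA. Staining used 0.4% SRB in 1% acetic acid, solubilized in 10 mM trizma, read at A515. Percent growth was calculated from time-zero, control and treated absorbances.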

[2] = test system: MDA-MB-231; assay: Antitumor activity against human MDA-MB-231 cells assessed as growth inhibition at 10 uM relative to control; method in brief: as §1
[3] = test system: HCT-116; assay: Antitumor activity against human HCT-116 cells assessed as growth inhibition at 10 uM relative to control; method in brief: as §1
[4] = test system: SW-620; assay: Antitumor activity against human SW-620 cells assessed as growth inhibition at 10 uM relative to control
Method in brief: (§2)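 Drug exposure 48 h at 37 °C, 5% CO2. Adherent cells fixed with cold TCA (10% final), suspension cells with TCA (16% final). Stained with 0.4% SRB in 1% acetic acid, dissolved in 10 mM Tris, A515. Growth relative to time-zero and untreated control.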

[5] = test system: 786-0; assay: Antitumor activity against human 786-0 cells assessed as growth inhibition at 10 uM relative to control; method in brief: as §1
[6] = test system: HCC 2998; assay: Antitumor activity against human HCC 2998 cells assessed as growth inhibition at 10 uM relative to control; method in brief: as §1
[7] = test system: MDA-MB-468; assay: Antitumor activity against human MDA-MB-468 cells assessed as growth inhibition at 10 uM relative to control; method in brief: as §1
[8] = test system: T47D; assay: Antitumor activity against human T47D cells assessed as growth inhibition at 10 uM relative to control; method in brief: as §2
[9] = test system: SK-MEL-2; assay: Antitumor activity against human SK-MEL-2 cells assessed as growth inhibition at 10 uM relative to control; method in brief: as §1
[10] = test system: SN12C; assay: Antitumor activity against human SN12C cells assessed as growth inhibition at 10 uM relative to control; method in brief: as §2
[11] = test system: K562; assay: Antitumor activity against human K562 cells assessed as growth inhibition at 10 uM relative to control; method in brief: as §1
[12] = test system: EKVX; assay: Antitumor activity against human EKVX cells assessed as growth inhibition at 10 uM relative to control; method in brief: as §1
[13] = test system: OVCAR-8; assay: Antitumor activity against human OVCAR-8 cells assessed as growth inhibition at 10 uM relative to control; method in brief: as §1
[14] = test system: SNB-75; assay: Antitumor activity against human SNB-75 cells assessed as growth inhibition at 10 uM relative to control; method in brief: as §2
[15] = test system: RXF 393; assay: Antitumor activity against human RXF 393 cells assessed as growth inhibition at 10 uM relative to control; method in brief: as §1
[16] = test system: Malme-3M; assay: Antitumor activity against human Malme-3M cells assessed as growth inhibition at 10 uM relative to control; method in brief: as §1
[17] = test system: U-251; assay: Antitumor activity against human U-251 cells assessed as growth inhibition at 10 uM relative to control; method in brief: as §2
[18] = test system: NCI-H23; assay: Antitumor activity against human NCI-H23 cells assessed as growth inhibition at 10 uM relative to control; method in brief: as §1
[19] = test system: MOLT-4; assay: Antitumor activity against human MOLT-4 cells assessed as growth inhibition at 10 uM relative to control; method in brief: as §1
[20] = test system: NCI-H226; assay: Antitumor activity against human NCI-H226 cells assessed as growth inhibition at 10 uM relative to control; method in brief: as §1
[21] = test system: SNB-19; assay: Antitumor activity against human SNB-19 cells assessed as growth inhibition at 10 uM relative to control; method in brief: as §2
[22] = test system: HCT-15; assay: Antitumor activity against human HCT-15 cells assessed as growth inhibition at 10 uM relative to control; method in brief: as §1
[23] = test system: SK-MEL-28; assay: Antitumor activity against human SK-MEL-28 cells assessed as growth inhibition at 10 uM relative to control; method in brief: as §2
[24] = test system: OVCAR-5; assay: Antitumor activity against human OVCAR-5 cells assessed as growth inhibition at 10 uM relative to control; method in brief: as §1
[25] = test system: SR; assay: Antitumor activity against human SR cells assessed as growth inhibition at 10 uM relative to control; method in brief: as §2
[26] = test system: SK-MEL-5; assay: Antitumor activity against human SK-MEL-5 cells assessed as growth inhibition at 10 uM relative to control; method in brief: as §2
[27] = test system: MDA-MB-435; assay: Antitumor activity against human MDA-MB-435 cells assessed as growth inhibition at 10 uM relative to control; method in brief: as §1
[28] = test system: IGROV-1; assay: Antitumor activity against human IGROV-1 cells assessed as growth inhibition at 10 uM relative to control; method in brief: as §1
[29] = test system: OVCAR-3; assay: Antitumor activity against human OVCAR-3 cells assessed as growth inhibition at 10 uM relative to control; method in brief: as §1
[30] = test system: RPMI-8226; assay: Antitumor activity against human RPMI-8226 cells assessed as growth inhibition at 10 uM relative to control; method in brief: as §1
[31] = test system: KM12; assay: Antitumor activity against human KM12 cells assessed as growth inhibition at 10 uM relative to control; method in brief: as §1
[32] = test system: SF-539; assay: Antitumor activity against human SF-539 cells assessed as growth inhibition at 10 uM relative to control; method in brief: as §1
[33] = test system: HOP-62; assay: Antitumor activity against human HOP-62 cells assessed as growth inhibition at 10 uM relative to control; method in brief: as §1
[34] = test system: NCI-H460; assay: Antitumor activity against human NCI-H460 cells assessed as growth inhibition at 10 uM relative to control; method in brief: as §1
[35] = test system: BT-549; assay: Antitumor activity against human BT-549 cells assessed as growth inhibition at 10 uM relative to control; method in brief: as §1
[36] = test system: NCI-H522; assay: Antitumor activity against human NCI-H522 cells assessed as growth inhibition at 10 uM relative to control; method in brief: as §1
[37] = test system: CCRF-CEM; assay: Antitumor activity against human CCRF-CEM cells assessed as growth inhibition at 10 uM relative to control; method in brief: as §1
[38] = test system: NCI-H322M; assay: Antitumor activity against human NCI-H322M cells assessed as growth inhibition at 10 uM relative to control; method in brief: as §1
[39] = test system: HL-60; assay: Antitumor activity against human HL-60 cells assessed as growth inhibition at 10 uM relative to control; method in brief: as §1
[40] = test system: HT-29; assay: Antitumor activity against human HT-29 cells assessed as growth inhibition at 10 uM relative to control; method in brief: as §1
[41] = test system: CAKI-1; assay: Antitumor activity against human CAKI-1 cells assessed as growth inhibition at 10 uM relative to control; method in brief: as §1
[42] = test system: Hs-578T; assay: Antitumor activity against human Hs-578T cells assessed as growth inhibition at 10 uM relative to control; method in brief: as §1
[43] = test system: COLO 205; assay: Antitumor activity against human COLO 205 cells assessed as growth inhibition at 10 uM relative to control; method in brief: as §1
[44] = test system: LOX IMVI; assay: Antitumor activity against human LOX IMVI cells assessed as growth inhibition at 10 uM relative to control; method in brief: as §1
[45] = test system: UO-31; assay: Antitumor activity against human UO-31 cells assessed as growth inhibition at 10 uM relative to control; method in brief: as §2
[46] = test system: MCF7; assay: Antitumor activity against human MCF7 cells assessed as growth inhibition at 10 uM relative to control; method in brief: as §1

N#Cc1c(-c2ccc(Cl)cc2)nc(N/N=C/c2cccc(Br)c2)nc1N1CCOCC1
inhibition of growth at 10 µM [1]: 19.6% | inhibition of growth at 10 µM [2]: < 1% | inhibition of growth at 10 µM [3]: 38.5% | inhibition of growth at 10 µM [4]: 68.5% | inhibition of growth at 10 µM [5]: 38.2% | inhibition of growth at 10 µM [6]: < 1% | inhibition of growth at 10 µM [7]: 23.3% | inhibition of growth at 10 µM [8]: 32.5% | inhibition of growth at 10 µM [9]: < 1% | inhibition of growth at 10 µM [10]: < 1% | inhibition of growth at 10 µM [11]: 87.4% | inhibition of growth at 10 µM [12]: 31.2% | inhibition of growth at 10 µM [13]: < 1% | inhibition of growth at 10 µM [14]: 23.2% | inhibition of growth at 10 µM [15]: < 1% | inhibition of growth at 10 µM [16]: < 1% | inhibition of growth at 10 µM [17]: 38.4% | inhibition of growth at 10 µM [18]: < 1% | inhibition of growth at 10 µM [19]: 63.9% | inhibition of growth at 10 µM [20]: 28.8% | inhibition of growth at 10 µM [21]: < 1% | inhibition of growth at 10 µM [22]: 91.6% | inhibition of growth at 10 µM [23]: < 1% | inhibition of growth at 10 µM [24]: 17.9% | inhibition of growth at 10 µM [25]: < 1% | inhibition of growth at 10 µM [26]: 14.4% | inhibition of growth at 10 µM [27]: < 1% | inhibition of growth at 10 µM [28]: 16.4% | inhibition of growth at 10 µM [29]: < 1% | inhibition of growth at 10 µM [30]: 44% | inhibition of growth at 10 µM [31]: 19% | inhibition of growth at 10 µM [32]: 21.2% | inhibition of growth at 10 µM [33]: < 1% | inhibition of growth at 10 µM [34]: 13.1% | inhibition of growth at 10 µM [35]: < 1% | inhibition of growth at 10 µM [36]: < 1% | inhibition of growth at 10 µM [37]: 49.7% | inhibition of growth at 10 µM [38]: < 1% | inhibition of growth at 10 µM [39]: 59.4% | inhibition of growth at 10 µM [40]: 71% | inhibition of growth at 10 µM [41]: 1% | inhibition of growth at 10 µM [42]: 17.9% | inhibition of growth at 10 µM [43]: 56% | inhibition of growth at 10 µM [44]: 20.2% | inhibition of growth at 10 µM [45]: 48.8% | inhibition of growth at 10 µM [46]: < 27.5%
